This passage reports GI50 and Activity results from ChEMBL document CHEMBL1629477, “Efficient synthesis of 6-(hetero)arylthieno[3,2-b]pyridines by Suzuki-Miyaura coupling. Evaluation of growth inhibition on human tumor cell lines, SARs and effects on the cell cycle” (2010).

Each structure is given as a SMILES string. A value given as a limit tells only on which side of the number the result lay.

Type in all cases: functional
Assay [1] concerns NCI-H460. Put plainly: Growth inhibition of human NCI-H460 cells after 48 hrs by sulforhodamine B assay. The note with it: NCI-H460, 48 h. The method, boiled down: (§1)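 Cells kept adherent in RPMI-1640 with 5% heat-inactivated FBS, 2 mM glutamine and penicillin/streptomycin at 37 °C, 5% CO₂. Seeded at 1.5 × 10⁵ cells/mL (MCF-7) or 0.75 × 10⁵ cells/mL (A375-C5, NCI-H460), then grown 24 h. Exposed 48 h to five serial dilutions from up to 150 µM, DMSO ≤0.25%. SRB stain, absorbance 492 nm. GI₅₀ is 50% net growth inhibition; three experiments in duplicate; doxorubicin positive control.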
A general note: The SRB assay estimates cell density from bound dye.

Assay [2] concerns MCF7. The assay can be described thus: Growth inhibition of human MCF7 cells after 48 hrs by sulforhodamine B assay. The conditions noted are these: MCF7, 48 h. The method, boiled down: as §1
Assay [3] relates to A-375. The assay can be described thus: Growth inhibition of human A375 cells after 48 hrs by sulforhodamine B assay. The conditions noted are these: A-375, 48 h. The method, boiled down: as §1
Assay [4] concerns NCI-H460. Put plainly: Cell cycle arrest in human NCI-H460 cells assessed as accumulation at G2/M phase after 48 hrs by flow cytometry. Put shortly: (§2)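 NCI-H460 cells plated at 0.75 × 10⁵ cells/mL, then exposed 48 h to GI₅₀ or 2 × GI₅₀ concentrations (from the SRB assay). Controls were medium only (blank) and DMSO solvent. Cells were harvested, fixed in 70% ethanol and resuspended in PBS. G1/G0, S and G2/M fractions were read by flow cytometry. Three independent experiments in duplicate, mean ± SD.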
(A flow cytometer gives signals particle by particle.)

Assay [5] deals with NCI-H460. Put plainly: Cell cycle arrest in human NCI-H460 cells assessed as accumulation at G1 phase after 48 hrs by flow cytometry. Put shortly:
as §2

On to `COC(=O)c1sc2cc(-c3cccs3)cnc2c1N`, for which the figures for the GI50 in assay [1], in assay [2] and in assay [3] were 18 µM, 26.9 µM and above 150 µM, respectively.

For `COC(=O)c1sc2cc(-c3ccc4ncccc4c3)cnc2c1N`, the GI50 in assay [1], in assay [2] and in assay [3] was above 150 µM throughout.

In the case of `COC(=O)c1sc2cc(-c3ccc4c(ccn4C)c3)cnc2c1N`, the GI50 (as a rule, the concentration that inhibits growth by half) in assay [1] is 20.3 µM; in assay [2], 23 µM; in assay [3], 21.2 µM.

With `COC(=O)c1sc2cc(-c3ccccc3N)cnc2c1N`, the GI50 in assay [1] amounted to 3.8 µM; in assay [2], 4.2 µM; in assay [3], 2.5 µM. Also, the Activity in assay [4] amounted to 12%.

For the compound `COC(=O)c1sc2cc(-c3ccc(OC)cc3)cnc2c1N`, the GI50 in assay [1], in assay [2] and in assay [3] was above 150 µM in each case.

`COC(=O)c1sc2cc(-c3ccc(-c4cccs4)s3)cnc2c1N`: the Activity in assay [5] was determined as 15%. The GI50 in assay [1] was 0.7 µM; in assay [2] it was 1 µM; in assay [3], above 75 µM.

As for `COC(=O)c1sc2cc(-c3cncc4ccccc34)cnc2c1N`, the results for the GI50 in assay [1], in assay [2] and in assay [3] were 7.7 µM, 10.7 µM and 10.1 µM, respectively.

For the compound `COC(=O)c1sc2cc(-c3cnn(C)c3)cnc2c1N`, the GI50 in assay [1], in assay [2] and in assay [3] was above 150 µM in each case.

For `COC(=O)c1sc2cc(-c3ccc4ccccc4c3)cnc2c1N`, the GI50 in assay [1] came out at 43.5 µM; in assay [2], 50.9 µM; in assay [3], 95.6 µM.

In the case of `COC(=O)c1sc2cc(-c3ccc(C#N)cc3)cnc2c1N`, the GI50 in assay [1], in assay [2] and in assay [3] was above 75 µM in each case.

`COC(=O)c1sc2cc(-c3cnc(OC)nc3OC)cnc2c1N`: the GI50 in assay [1], in assay [2] and in assay [3] was above 75 µM in each case.

Turning to `COC(=O)c1sc2cc(-c3ccc(C(F)(F)F)cc3)cnc2c1N`, the GI50 in assay [1], in assay [2] and in assay [3] was above 150 µM in each case.

Consider `COC(=O)c1sc2cc(-c3cnc4ccccc4c3)cnc2c1N`, for which the figures for the GI50 in assay [1], in assay [2] and in assay [3] were 9.5 µM, 9.8 µM and 9.1 µM, respectively.

For `COC(=O)c1sc2cc(-c3cccc(N)c3)cnc2c1N`, the GI50 in assay [1], in assay [2] and in assay [3] was above 150 µM throughout.

For the compound `COC(=O)c1sc2cc(-c3ccc(N)cc3)cnc2c1N`, the figures for the GI50 in assay [1], in assay [2] and in assay [3] were 37.1 µM, 108 µM and 80.8 µM, respectively.

On to `COC(=O)c1sc2cc(-c3ccc(C(C)=O)cc3)cnc2c1N`, for which the GI50 in assay [1], in assay [2] and in assay [3] was above 150 µM in each case.

Turning to `COC(=O)c1sc2cc(-c3ccc(OC)nc3)cnc2c1N`, the GI50 in assay [1], in assay [2] and in assay [3] was above 37.5 µM throughout.

As for `COC(=O)c1sc2cc(-c3cccnc3)cnc2c1N`, the GI50 in assay [1], in assay [2] and in assay [3] was above 112 µM in each case.

Regarding `COC(=O)c1sc2cc(-c3ccoc3)cnc2c1N`, the 50% growth inhibitory concentration (GI50) in assay [1], in assay [2] and in assay [3] was above 120 µM throughout.

Consider `COC(=O)c1sc2cc(-c3cc(OC)cc(OC)c3)cnc2c1N`, for which the figures for the GI50 in assay [1], in assay [2] and in assay [3] were 31.8 µM, 56.6 µM and 82 µM, respectively.

Take `COC(=O)c1sc2cc(-c3ccsc3)cnc2c1N`: the values for the GI50 in assay [1], in assay [2] and in assay [3] were 12.4 µM, 12.7 µM and 12.1 µM, respectively.
